Measured values as given in ChEMBL document CHEMBL1153046, “Synthesis and antitumor activity of substituted triazolo[4,3-a]pyrimidin-6-sulfonamide with an incorporated thiazolidinone moiety” (2009).

Experiments:
Assay type in all cases: functional
U-251 = assay: Growth inhibition of human U251 cells after 48 hrs by sulforhodamine B assay; details: U-251, 48 h
Method in brief: (§1)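 NCI 60-cell-line panel (nine cancer types), with cells grown in RPMI1640 plus 5% fetal calf serum and 2 mM L-glutamine. Cells are seeded at a density that depends on the line and preincubated 24 h. Compounds are then applied at a minimum of five 10-fold dilutions over a 5-log range with 48 h continuous exposure. Viability is read by SRB protein assay, and GI50 is derived from dose-response curves in units of 10^-5 M.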

T47D = assay: Growth inhibition of human T47D cells after 48 hrs by sulforhodamine B assay; method in brief: as §1
SW-620 = assay: Growth inhibition of human SW620 cells after 48 hrs by sulforhodamine B assay; details: SW-620, 48 h; method in brief: as §1
NCI-H322M = assay: Growth inhibition of human NCI-H322M cells after 48 hrs by sulforhodamine B assay
Method in brief: (§2)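 NCI 60-cell-line panel. Cells are grown in RPMI1640 with 5% fetal calf serum and 2 mM L-glutamine, seeded at a density set by growth characteristics, and preincubated 24 h. Compound is tested at a minimum of five concentrations at 10-fold dilution, with 48 h continuous exposure. Viability is read by sulforhodamine B protein assay. GI50, TGI and LC50 come from dose-response curves.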

PC-3 = assay: Growth inhibition of human PC3 cells after 48 hrs by sulforhodamine B assay; details: PC-3, 48 h; method in brief: as §2
SF-295 = assay: Growth inhibition of human SF295 cells after 48 hrs by sulforhodamine B assay; details: SF-295, 48 h; method in brief: as §2
TK-10 = assay: Growth inhibition of human TK10 cells after 48 hrs by sulforhodamine B assay; details: TK-10, 48 h; method in brief: as §1
MOLT-4 = assay: Growth inhibition of human MOLT4 cells after 48 hrs by sulforhodamine B assay; details: MOLT-4, 48 h; method in brief: as §2
SNB-75 = assay: Growth inhibition of human SNB75 cells after 48 hrs by sulforhodamine B assay; details: SNB-75, 48 h; method in brief: as §1
RXF 393 = assay: Growth inhibition of human RXF393 cells after 48 hrs by sulforhodamine B assay; details: RXF 393, 48 h; method in brief: as §2
EKVX = assay: Growth inhibition of human EKVX cells after 48 hrs by sulforhodamine B assay; method in brief: as §2
UO-31 = assay: Growth inhibition of human UO31 cells after 48 hrs by sulforhodamine B assay; details: UO-31, 48 h; method in brief: as §1
SK-OV-3 = assay: Growth inhibition of human SKOV3 cells after 48 hrs by sulforhodamine B assay; details: SK-OV-3, 48 h; method in brief: as §2
OVCAR-4 = assay: Growth inhibition of human OVCAR4 cells after 48 hrs by sulforhodamine B assay; details: OVCAR-4, 48 h; method in brief: as §2
HCT-15 = assay: Growth inhibition of human HCT15 cells after 48 hrs by sulforhodamine B assay; details: HCT-15, 48 h; method in brief: as §2
[1] = Growth inhibition of human Hs 578T cells after 48 hrs by sulforhodamine B assay; method in brief: as §2
ACHN = assay: Growth inhibition of human ACHN cells after 48 hrs by sulforhodamine B assay; method in brief: as §2
HL-60(TB) = assay: Growth inhibition of human HL-60(TB) cells after 48 hrs by sulforhodamine B assay; details: HL-60, 48 h
Method in brief: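 NCI 60-cell-line panel. Cells were grown in RPMI1640 with 5% fetal calf serum and 2 mM L-glutamine, seeded at a density suited to each line, and preincubated 24 h. Compounds were tested at a minimum of five concentrations at 10-fold dilutions over a 5-log range, with 48 h continuous exposure. Growth was read by sulforhodamine B protein staining, and GI50 was taken from dose-response curves.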

LOX IMVI = assay: Growth inhibition of human LOXIMVI cells after 48 hrs by sulforhodamine B assay; method in brief: as §2
DU-145 = assay: Growth inhibition of human DU145 cells after 48 hrs by sulforhodamine B assay; details: DU-145, 48 h; method in brief: as §2
HOP-92 = assay: Growth inhibition of human HOP92 cells after 48 hrs by sulforhodamine B assay; details: HOP-92, 48 h; method in brief: as §2
NCI-H460 = assay: Growth inhibition of human NCI-H460 cells after 48 hrs by sulforhodamine B assay; details: NCI-H460, 48 h; method in brief: as §2
NCI-H522 = assay: Growth inhibition of human NCI-H522 cells after 48 hrs by sulforhodamine B assay; details: NCI-H522, 48 h; method in brief: as §2
SK-MEL-28 = assay: Growth inhibition of human SK-MEL-28 cells after 48 hrs by sulforhodamine B assay; details: SK-MEL-28, 48 h; method in brief: as §2
A549 = assay: Growth inhibition of human A549 cells after 48 hrs by sulforhodamine B assay; details: A549, 48 h; method in brief: as §2
786-0 = assay: Growth inhibition of human 786-0 cells after 48 hrs by sulforhodamine B assay; details: 786-0, 48 h; method in brief: as §2
SNB-19 = assay: Growth inhibition of human SNB19 cells after 48 hrs by sulforhodamine B assay; details: SNB-19, 48 h; method in brief: as §1
BT-549 = assay: Growth inhibition of human BT549 cells after 48 hrs by sulforhodamine B assay; details: BT-549, 48 h; method in brief: as §2
OVCAR-3 = assay: Growth inhibition of human OVCAR-3 cells after 48 hrs by sulforhodamine B assay; details: OVCAR-3, 48 h; method in brief: as §2
HCC 2998 = assay: Growth inhibition of human HCC2998 cells after 48 hrs by sulforhodamine B assay; details: HCC 2998, 48 h; method in brief: as §2
SR = assay: Growth inhibition of human SR cells after 48 hrs by sulforhodamine B assay; method in brief: as §1
[2] = read-out: LC50 (the source's name)

Q: With COc1ccc(/C=N/c2nc3[nH]nc(C)n3c(=O)c2S(=O)(=O)NN2C(=O)C(CN3CCN(C)CC3)SC2c2ccc(OC)cc2)cc1 (stereo not drawn) as the molecule, how does the GI50 (U-251) read?
A: 17.6 µM

Q: And the LC50 (U-251)?
A: > 100 µM

Q: What about the TGI (U-251) of the same molecule?
A: 45.2 µM

Q: What about the GI50 (T47D) of the same molecule?
A: 31.2 µM

Q: And the TGI (T47D)?
A: 89.4 µM

Q: What about the GI50 (SW-620) of the same molecule?
A: 30.4 µM

Q: What about the GI50 (NCI-H322M) of the same molecule?
A: 21.1 µM

Q: And the TGI (NCI-H322M)?
A: 51.1 µM

Q: What about the GI50 (PC-3) of the same molecule?
A: 14.7 µM

Q: What about the LC50 (concentration killing 50% of cells) (PC-3) of the same molecule?
A: 70.2 µM

Q: And the TGI (PC-3)?
A: 32.2 µM

Q: What about the GI50 (SF-295) of the same molecule?
A: 16.8 µM

Q: What about the LC50 (concentration killing 50% of cells) (SF-295) of the same molecule?
A: 76.8 µM

Q: And the TGI (SF-295)?
A: 35.9 µM

Q: And the GI50 (TK-10)?
A: 19.4 µM

Q: What about the LC50 (TK-10) of the same molecule?
A: 82.1 µM

Q: And the TGI (TK-10)?
A: 39.9 µM

Q: And the GI50 (MOLT-4)?
A: 17.8 µM

Q: What about the TGI (MOLT-4) of the same molecule?
A: 58.9 µM

Q: And the CC50 (MOLT-4; [2])?
A: > 100 µM

Q: And the GI50 (SNB-75)?
A: 23.6 µM

Q: What about the TGI (SNB-75) of the same molecule?
A: 51.8 µM

Q: What about the GI50 (RXF 393) of the same molecule?
A: 10.2 µM

Q: What about the TGI (RXF 393) of the same molecule?
A: 31.1 µM

Q: And the CC50 (RXF 393; [2])?
A: 95.1 µM

Q: And the GI50 (EKVX)?
A: 25.9 µM

Q: And the TGI (EKVX)?
A: 60.3 µM

Q: And the GI50 (UO-31)?
A: 20.6 µM

Q: And the LC50 (UO-31)?
A: 70.5 µM

Q: What about the TGI (UO-31) of the same molecule?
A: 38.1 µM

Q: What about the GI50 (SK-OV-3) of the same molecule?
A: 27.1 µM

Q: And the TGI (SK-OV-3)?
A: 73.3 µM

Q: And the GI50 (OVCAR-4)?
A: 23.3 µM

Q: What about the LC50 (OVCAR-4) of the same molecule?
A: 96.5 µM

Q: What about the TGI (OVCAR-4) of the same molecule?
A: 47.4 µM

Q: What about the GI50 (HCT-15) of the same molecule?
A: 17.2 µM

Q: And the TGI (HCT-15)?
A: 70.8 µM

Q: What about the GI50 [1] of the same molecule?
A: 13 µM

Q: And the LC50 (concentration killing 50% of cells) [1]?
A: 88.7 µM

Q: What about the TGI [1] of the same molecule?
A: 34 µM

Q: And the GI50 (ACHN)?
A: 17.4 µM

Q: And the TGI (ACHN)?
A: 34.5 µM

Q: What about the CC50 (ACHN; [2]) of the same molecule?
A: 68.4 µM

Q: And the GI50 (HL-60(TB))?
A: 28.2 µM

Q: What about the LC50 (HL-60(TB)) of the same molecule?
A: > 100 µM

Q: What about the TGI (HL-60(TB)) of the same molecule?
A: 86.8 µM

Q: What about the GI50 (LOX IMVI) of the same molecule?
A: 7.4 µM

Q: What about the TGI (LOX IMVI) of the same molecule?
A: > 100 µM

Q: And the GI50 (DU-145)?
A: 11.8 µM

Q: And the LC50 (concentration giving 50% net cell kill) (DU-145)?
A: 86.6 µM

Q: And the TGI (DU-145)?
A: 32 µM

Q: And the GI50 (HOP-92)?
A: 17.8 µM

Q: And the LC50 (HOP-92)?
A: 74.2 µM

Q: What about the TGI (HOP-92) of the same molecule?
A: 36.4 µM

Q: What about the GI50 (NCI-H460) of the same molecule?
A: 16.4 µM

Q: And the TGI (NCI-H460)?
A: 46.7 µM

Q: And the GI50 (NCI-H522)?
A: 21.9 µM

Q: And the TGI (NCI-H522)?
A: 47.7 µM

Q: And the GI50 (SK-MEL-28)?
A: 30.3 µM

Q: And the TGI (SK-MEL-28)?
A: 78.2 µM

Q: And the GI50 (A549)?
A: 13.4 µM

Q: And the TGI (A549)?
A: 50.8 µM

Q: And the GI50 (786-0)?
A: 16.2 µM

Q: And the TGI (786-0)?
A: 31.2 µM

Q: And the CC50 (786-0; [2])?
A: 59.9 µM

Q: What about the GI50 (SNB-19) of the same molecule?
A: 25.7 µM

Q: And the TGI (SNB-19)?
A: 72.5 µM

Q: And the GI50 (BT-549)?
A: 19.1 µM

Q: And the TGI (BT-549)?
A: 46.3 µM

Q: What about the GI50 (OVCAR-3) of the same molecule?
A: 21.5 µM

Q: What about the LC50 (concentration killing 50% of cells) (OVCAR-3) of the same molecule?
A: 75.3 µM

Q: And the TGI (OVCAR-3)?
A: 40.2 µM

Q: What about the GI50 (HCC 2998) of the same molecule?
A: 8.59 µM

Q: What about the LC50 (HCC 2998) of the same molecule?
A: 71.9 µM

Q: What about the TGI (HCC 2998) of the same molecule?
A: 22.5 µM

Q: And the GI50 (SR)?
A: 7.72 µM

Q: What about the LC50 (concentration killing 50% of cells) (SR) of the same molecule?
A: 84.9 µM

Q: And the TGI (SR)?
A: 27.5 µM
